From PubChem BioAssay
C8 TRAIL sens: caspase-8 TRAIL sensitization | AID 624354 | inhibition (viability loss, TRAIL sensitization), % at 10 µM | 360,000 compounds, 1% hits | NB7+C8 cells + TRAIL, ATPlite viability luminescence;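 active = compounds causing at least 50% loss of cell viability in the single-dose screen, relative to plate controls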
HSP90 refold inh: inhibitors of HSP90 luciferase refolding in rabbit reticulocyte lysate; inhibition, % at 5.6 µM; 290,000 compounds, 0.91% hits; luciferase refolding luminescence, 3 h;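 active = inhibition above the screen-wide mean plus 3 SD, computed separately per campaign, cut at about 16% in these data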;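 note: 0% = DMSO wells and 100% = 60 µM geldanamycin wells; inhibitors lower the luminescence because luciferase stays unfolded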
STAT3 act-1: activators of IL-6 induced STAT3 signaling | U3A cells, IL-6 STAT3-luciferase reporter, luminescence; 100% = signal with IL-6 EC80 alone | activation (% of control), % at 5.6 µM | 190,000 compounds, 0.91% hits;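 active = activation above the screen-wide mean of compound activation plus 3 SD, cut at about 130% in these data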;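 note: 0% = background luminescence of wells with medium and substrate only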
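Material: human U3A cells carrying STAT3-luciferase construct. Measured by: reporter luminescence signal. Timing: compound 1 h, then IL-6 6 h at 37 °C.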
STAT1 inh: reduces IFN-gamma driven STAT1 reporter signal; NIH 3T3 STAT1-luciferase reporter, luminescence; AID 920; 200,000 compounds, 0.35% hits; inhibition, % at 5.5 µM;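 active = inhibition above a set limit, the mean inhibition across all tested compounds plus 3 SD, cut at about 34% in these data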;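 note: 0% = IFN-gamma with DMSO and 100% = IFN-gamma with 300 µM nifuroxazide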
PPC-1+TRAIL kill: compounds killing PPC-1 cancer cells with TRAIL present (potentiator screen, no TRAIL-free arm). PPC-1 cells + TRAIL, ATPLite viability luminescence. cell killing (% activity), % at 4 µM or 5 µM. 220,000 compounds, 0.41% hits. AID 1443;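 active = cell killing above 50% in the first pass at 4 µM, then a duplicate retest at 5 µM averaging 50% or more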;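 note: plate controls were cells with TRAIL plus DMSO for no effect and medium-only wells lacking cells for full effect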
STAT3 inh: inhibitors of IL-6 induced STAT3 signaling | U3A cells, IL-6 STAT3-luciferase reporter, luminescence; host cell line lacks STAT1 | inhibition, % at 5.5 µM | 190,000 compounds, 0.89% hits;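 active = inhibition above the mean inhibition across all screened compounds plus 3 SD, cut at about 44% in these data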;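 note: 0% = DMSO only wells and 100% = 100 µM nifuroxazide control wells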
STAT3 act-2: confirmation of STAT3 signaling activators | U3A STAT3-luciferase reporter, IL-6 potentiation, luminescence; U3A cells lack STAT1; 100 means same as IL-6 alone | shares compounds with STAT3 act-1 | potentiation (% of control), % at 5.7 µM | 1,200 compounds, 64% hits | AID 1267;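 active = percent activation of the STAT3 luciferase reporter above a set limit taken from the earlier primary screen, cut at about 130% in these data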;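 note: 0% = background signal of medium plus substrate and 100% = median of IL-6 with DMSO wells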
NFkB act STAT3ct: counter-screen for STAT3 activators: NF-kappaB activation; human cells, NF-kappaB reporter activation; 1,200 compounds, 11% hits; shares compounds with STAT3 act-1; activation (% of control), % at 5.7 µM; AID 1309; in the data active = activation above about 120%;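 note: reporter induced by TNF-alpha stimulation; 100% = median of stimulated DMSO wells and 0% = no signal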
STAT1 act STAT3c: activates STAT1, counter-screen to STAT3 activators. 1,200 compounds, 13% hits. AID 1318. NIH 3T3 STAT1-luciferase reporter, IFN-gamma, luminescence. shares compounds with STAT3 act-1. activation (% of control), % at 5.7 µM;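 active = activation above the solvent-only control well mean plus 3 SD, set per screening run, cut at about 120% in these data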;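 note: 100% = IFN-gamma with DMSO median signal so 100% means no change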
An asterisk follows results filed as active; . = no result shown. An excerpt weighted towards active compounds, which were near 2.3% of everything screened.

SMILES	C8 TRAIL sens	HSP90 refold inh	STAT3 act-1	STAT1 inh	PPC-1+TRAIL kill	STAT3 inh	STAT3 act-2	NFkB act STAT3ct	STAT1 act STAT3c
NNc1ncnc2sc3c(c12)CCC3	0.5	0.2	139.1*	18.9	-0.7	-39.8	137.1*	102.1	91.6
O=C1Nc2ccc(Br)cc2C12NNc1ccccc1O2 (centres undefined)	20.0	-2.8	141.3*	-0.4	16.3	-47.4	122.5	98.5	96.2
Cc1ccc(-c2[nH]c3ccccc3c2C(C[N+](=O)[O-])c2ccco2)cc1 (centres undefined)	11.0	0.9	151.9*	19.3	9.2	-55.5	134.0*	97.1	77.6
O=C1c2ccccc2C(=O)N1CCC1=CCCCC1	-5.5	-0.3	141.5*	-22.7	4.9	-41.2	120.9	122.4*	131.5*
COc1ccc(C2c3[nH]c4ccccc4c3CCN2C(=O)c2ccc(=O)n(C)n2)c(F)c1 (centres undefined)	-0.7	-1.1	148.4*	-9.9	13.3	-50.3	153.5*	104.2	107.7
Cc1cc(NC(=O)Cc2cccs2)no1	1.1	4.0	143.3*	0.9	4.7	-47.4	130.8	108.3	99.8
CCc1cc(CN2CCOCC2)c(NC(=O)c2ccccc2)s1	15.7	-0.6	139.4*	-5.4	25.0	-46.2	143.1*	107.1	109.8
Cc1ccc(S(=O)(=O)N(C)C)cc1NC(=O)c1ccc(OC(F)(F)F)cc1	20.4	1.0	98.8	6.7	10.6	6.6	.	.	.
COC(=O)C1=C(C)NC(C)=C(C(=O)OC)C1c1cc2ccc(C)cc2[nH]c1=O	-6.2	-1.9	117.2	9.8	0.6	-17.2	.	.	.
O=C1CN(C(=O)c2ccc(Br)o2)C(c2ccccc2)c2cc(Br)ccc2N1 (centres undefined)	16.7	4.2	142.4*	1.4	19.0	-46.9	138.7*	100.4	111.3
O=C(Nc1nc2ccccc2n1CCN1CCCC1)c1ccc(Cl)cc1	26.8	-3.4	149.8*	-22.2	16.6	-55.1	143.4*	116.8	127.3*
Cn1c(Cc2c[nH]c3ccccc23)n[nH]c1=S	-9.5	0.1	155.0*	2.5	8.5	-54.5	132.6	104.3	94.8
Cc1nn(CCC(=O)NNC(=S)Nc2ccc([N+](=O)[O-])cc2)c(C)c1[N+](=O)[O-]	1.5	1.9	140.3*	4.2	23.9	-46.8	135.6*	104.2	102.5
Nc1nn(-c2ccccc2)c(N)c1N=Nc1ccccc1	23.9	-4.7	120.7	-115.9	16.6	-19.6	.	.	.
CCC(=O)N1N=C(c2ccc(NS(=O)(=O)c3ccc(C)cc3)cc2)CC1c1ccco1 (centres undefined)	10.2	.	.	.	.	.	.	.	.
O=c1oc(-c2ccccc2)nc2sc3c(c12)CCC3	-0.1	0.4	101.1	-10.4	19.2	2.5	.	.	.
NC(c1ccccc1)c1csc(Nc2ccc(C(=O)c3ccccc3)cc2)n1 (centres undefined)	13.9	.	.	.	.	.	.	.	.
COc1ccc(Cl)cc1C(=O)Nc1ccncc1	-10.6	5.7	.	.	.	.	.	.	.
COc1nc(Nc2cccc([N+](=O)[O-])c2)nc(OC)n1	-6.0	-5.2	86.4	-9.8	6.5	22.7	.	.	.
CCOc1ccc(CN(C)CC(=O)Nc2cccc(C)c2)cc1OC	7.1	-1.1	96.4	17.7	24.0	6.3	.	.	.
O=C1CCCCc2cc(O)c(O)cc21	14.1	.	.	.	.	.	.	.	.
Cc1cc(C)nc(SC2CCCCC2O)n1 (centres undefined)	-26.3	0.8	135.8*	4.7	23.3	-41.4	112.3	96.9	99.0
CCCn1nc(C(=O)OCC(=O)Nc2ccc(C(N)=O)cc2)c2ccccc2c1=O	-29.1	.	.	.	.	.	.	.	.
C[C@@H]1CN([C@H](C)CO)C(=O)c2cc(NC(=O)Nc3ccc(C(F)(F)F)cc3)ccc2O[C@H]1CN(C)S(=O)(=O)c1ccccc1	18.4	.	.	.	.	.	.	.	.
Cc1cc(/C=N/n2cnnc2)c(O)c([N+](=O)[O-])c1	8.6	-3.6	138.5*	-0.3	18.1	-42.6	149.3*	98.5	95.2
SMILES	C8 TRAIL sens	HSP90 refold inh	STAT3 act-1	STAT1 inh	PPC-1+TRAIL kill	STAT3 inh	STAT3 act-2	NFkB act STAT3ct	STAT1 act STAT3c
COc1ccccc1C(=O)NNC(=S)Nc1ccccc1	5.3	3.8	138.9*	5.2	27.4	-34.4	145.8*	102.0	92.2
Cc1ccc([N+](=O)[O-])cc1S(=O)(=O)N1CCCCC1C(=O)O (centres undefined)	4.4	-0.8	104.8	-6.3	0.5	-4.6	.	.	.
Cc1cccc(C2c3[nH]c4ccccc4c3CCN2C(=O)c2nn(C)c(=O)c3ccccc23)n1 (centres undefined)	6.6	-2.7	137.3*	0.9	2.2	-37.8	132.0	105.5	93.9
CC(C)Cc1cc(C(=O)Nc2cc(C(F)(F)F)ccc2Cl)no1	6.4	9.3	143.3*	2.6	18.0	-41.5	124.5	96.8	95.5
CCn1nc(C(=O)Nc2ccccc2C)c(Cl)c1Cl	-8.0	-5.3	97.3	5.4	21.8	4.9	.	.	.
Cc1ccc(-c2nc(NCCN3CCOCC3)c3ccccc3n2)cc1	-25.5	-2.5	180.8*	1.8	21.1	-80.8	168.5*	105.4	98.2
O=C(NCCOc1ccccc1)c1ccccc1NC(=O)C1CCCO1 (centres undefined)	3.1	3.9	139.6*	-9.3	0.9	-40.4	138.1*	120.3	130.9*
Cc1[nH]c2ccccc2c1C1(O)C(=O)N(C(C)C)c2ccccc21 (centres undefined)	0.9	0.9	137.1*	2.1	26.2	-38.4	120.5	105.8	101.5
CN(c1ccccc1)S(=O)(=O)c1cccc(NC(=O)c2cc3ccccc3oc2=O)c1	-10.9	3.9	.	.	2.2	.	.	.	.
O=C(Nc1ccccc1OC(=O)c1ccc(Cl)cc1)c1ccc(Cl)cc1	28.2	1.3	136.2*	3.1	4.5	-49.7	140.6*	115.4	99.3
O=C1NC(=O)C(Nc2cccc3ccccc23)S1 (centres undefined)	-3.7	-1.0	141.5*	6.2	13.0	-45.9	129.0	102.6	94.3
COC(=O)NNC(=O)c1ccccc1OC	-20.9	9.0	148.4*	-1.9	27.6	-60.3	166.1*	113.9	106.7
CCN(CC)S(=O)(=O)c1cccc(-c2nnc(SCc3nc4ccccc4s3)o2)c1	1.9	0.8	139.2*	-12.8	17.1	-45.9	122.2	110.6	115.1
CC1Oc2ccccc2OC1C(=O)Nc1ccccn1 (centres undefined)	10.3	-3.9	155.5*	7.0	19.3	-63.7	144.1*	103.3	89.7
CCc1nc2c(c(=O)[nH]1)C1(CCCC1)Cc1ccccc1-2	-7.4	3.5	97.1	1.3	0.9	6.0	.	.	.
